{"data": "Results pooled from the literature", "note": "Lines come from different studies, so protocols differ."}
{"SMILES": "CCOC(=O)C1=C(CN2CCC(C(=O)Nc3ccc(B4OC(C)(C)C(C)(C)O4)cc3)C2)NC(c2nccs2)=NC1c1ccc(F)cc1Br (stereo not drawn)", "tested on": "Hepatitis B virus", "assay": "viral replication, inhibitor, qPCR", "system": "HepDES19", "setting": "72 h", "measurement": "EC50", "result": "0.77 µM"}
{"SMILES": "COc1cc(N=C2C(=O)N(Cc3ccccc3)c3ccccc32)cc(OC)c1", "tested on": "L02", "assay": "cell growth or viability, MTT", "setting": "48 h", "measurement": "IC50", "result": "> 100 µM"}
{"SMILES": "Fc1ccc(C=NNC(=S)Nc2cccnc2)cc1", "tested on": "Leishmania tropica", "assay": "parasite growth, MTT", "setting": "72 h, promastigote", "measurement": "IC50", "result": "314 µM"}
{"SMILES": "Nc1nn2c(-c3ccco3)cc(-c3ccc(OCc4ccccc4)cc3)nc2c1N=Nc1ccc(F)cc1", "tested on": "Saccharomyces cerevisiae", "assay": "microbial growth, broth dilution", "system": "ATCC9763", "measurement": "MIC", "result": "31.3 µg/mL"}
{"SMILES": "CNC(=S)NN=Cc1ccc(O)c(OC)c1", "tested on": "Leishmania tropica", "assay": "parasite growth", "system": "J774.A1", "setting": "72 h, intracellular, amastigote", "measurement": "IC50", "result": "248 µM"}
{"SMILES": "O=C1Nc2ccccc2C1=Nc1ccccc1I", "tested on": "L02", "assay": "cell growth or viability, MTT", "setting": "48 h", "measurement": "IC50", "result": "77.5 µM"}
{"SMILES": "CCOC(=O)C1=C(CN2CCC[C@H]2C(=O)Nc2cccc(B(O)O)c2)NC(c2nccs2)=N[C@H]1c1ccc(F)cc1Br", "tested on": "Hepatitis B virus", "assay": "viral replication, inhibitor, qPCR", "system": "HepDES19", "setting": "72 h", "measurement": "EC50", "result": "1.9 µM"}
{"SMILES": "C[C@H](Oc1nccc(-c2noc([C@@]3(C)CCCc4sc(N)c(C#N)c43)n2)n1)[C@@H]1CCCN1C", "tested on": "BaF3", "assay": "cell growth or viability", "setting": "72 h", "measurement": "EC50", "result": "0.317 µM"}
{"SMILES": "Cc1nc(NC(=O)N2CCC[C@H]2C(N)=O)sc1-c1ccnc(C(C)(C)C(F)(F)F)c1", "tested on": "CAL-51", "assay": "cell growth or viability, ATP luminescence", "setting": "5 days", "measurement": "EC50", "result": "26 µM"}
{"SMILES": "C[C@H]1CNCCN1c1nccc(-c2onc3c2CCC[C@@]32CCCc3sc(N)c(C#N)c32)n1", "tested on": "BaF3", "assay": "cell growth or viability", "setting": "72 h", "measurement": "EC50", "result": "0.374 µM"}
{"SMILES": "CCOC(=O)C1=C(CN2CCC[C@H]2C(=O)Nc2ccc(B(O)O)cc2)NC(c2nccs2)=N[C@H]1c1ccc(F)cc1Br", "tested on": "Hepatitis B virus", "assay": "viral replication, inhibitor, qPCR", "system": "HepDES19", "setting": "72 h", "measurement": "EC50", "result": "1 µM"}
{"SMILES": "Cc1nc(Nc2ncc(C(=O)Nc3c(C)cccc3Cl)s2)cc(N2CC[C@H](O)C2)n1", "tested on": "NALM-6", "assay": "cell growth or viability, ATP luminescence", "setting": "10 µM, 72 h", "measurement": "inhibition", "result": "68%"}
{"SMILES": "O=C1Nc2ccccc2C1=Nc1cccc(Cl)c1", "tested on": "L02", "assay": "cell growth or viability, MTT", "setting": "48 h", "measurement": "IC50", "result": "16 µM"}
{"SMILES": "CNC(=S)NN=Cc1ccc(F)cc1", "tested on": "Leishmania tropica", "assay": "parasite growth, MTT", "setting": "72 h, promastigote", "measurement": "IC50", "result": "441 µM"}
{"SMILES": "O=C1C(=Nc2cccc(Cl)c2)c2ccccc2N1Cc1ccc([N+](=O)[O-])cc1", "tested on": "L02", "assay": "cell growth or viability, MTT", "setting": "48 h", "measurement": "IC50", "result": "22.7 µM"}
{"SMILES": "C[C@H]1CN(C)CCCN1c1nccc(-c2noc([C@@]3(C)CCCc4sc(N)c(C#N)c43)n2)n1", "tested on": "BaF3", "assay": "cell growth or viability", "setting": "72 h", "measurement": "EC50", "result": "0.41 µM"}
{"SMILES": "Nc1ccn([C@@H]2CS[C@H](CO)O2)c(=O)n1", "tested on": "Hepatitis B virus", "assay": "viral replication, inhibitor, qPCR", "system": "HepDES19", "setting": "72 h", "measurement": "EC50", "result": "0.4 µM"}
{"SMILES": "O=C1C(=Nc2ccc(Cl)cc2Br)c2ccccc2N1Cc1ccc([N+](=O)[O-])cc1", "tested on": "L02", "assay": "cell growth or viability, MTT", "setting": "48 h", "measurement": "IC50", "result": "20.4 µM"}
